Like-named read-outs stand apart in the source and are kept apart here.
Legend:
[1] = target: full-length mCAR (Mus musculus, UniProt O35627); assay: CAR transfection assay, full-length mCAR reporter in HepG2 cells; type: cell-based, murine; conditions: 4 μM androstanol
Method in brief: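 HepG2 cells in DMEM with 10% FBS were plated at 10^5 per well in charcoal-stripped serum. They were co-transfected with pCMX-mCAR or empty pCMX, a […] (LXRE)3 firefly luciferase reporter and a pRL-tk renilla control. At 70–80% confluence, cells got 4 μM androstanol, 0.1% DMSO or 4 μM […] plus 250 nM reference agonist or 0.1–100 μM test compound. After 24 h, firefly/renilla ratio was read; mean ± SD, ≥3 experiments.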

[2] = system: GSTa1 mRNA; assay: Northern blot of liver RNA, GSTa1 mRNA in CAR; type: in vivo, mice; conditions: isopimpinellin 150 mg/kg p.o. 24 h; TC 3 mg/kg i.p. 6 h
[3] = system: Cyp2b10 mRNA; assay: Northern blot of liver RNA, Cyp2b10 mRNA in CAR; conditions: isopimpinellin 150 mg/kg p.o. 24 h, TC 3 mg/kg i.p. 6 h
[4] = target: mCAR-LBD fused to the Gal4 DNA binding domain (Mus musculus, UniProt O35627); assay: CAR transfection assay, Gal4-mCAR LBD fusion reporter in HepG2 cells; type: cell-based, murine; conditions: HepG2, 4 μM androstanol; 250 nM TC or 0.1–100 μM isopimpinellin, 24 h
Sequence of mCAR-LBD fused to the Gal4 DNA binding domain (O35627 119-358 limits assumed): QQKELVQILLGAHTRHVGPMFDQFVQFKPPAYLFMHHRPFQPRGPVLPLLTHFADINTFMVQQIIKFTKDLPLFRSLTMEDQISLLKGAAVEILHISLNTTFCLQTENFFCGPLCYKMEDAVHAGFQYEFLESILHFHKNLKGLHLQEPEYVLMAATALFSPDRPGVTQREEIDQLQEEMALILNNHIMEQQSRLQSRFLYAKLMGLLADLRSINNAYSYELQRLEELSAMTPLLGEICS

[5] = system: Cyp3a11 mRNA; assay: Northern blot of liver RNA, Cyp3a11 mRNA in CAR; conditions: isopimpinellin 150 mg/kg p.o. 24 h, TC 3 mg/kg i.p. 6 h
[6] = system: GSTp mRNA; assay: Northern blot of liver RNA, GSTp mRNA in CAR; type: in vivo, mice; conditions: isopimpinellin 150 mg/kg p.o. 24 h; TC 3 mg/kg i.p. 6 h
[7] = system: P450; assay: Liver microsomal P450 content after oral dosing of mice; type: in vivo; conditions: C57BL/6 mice, 100 mg/kg p.o. 3 days, vs corn oil
[8] = system: P450s 2B9/10; assay: Liver microsomal P450 2B activity; type: in vivo, mice
[9] = system: GSTμ; assay: Western blot of liver cytosol, GSTμ protein expression; type: in vivo, mice
[10] = system: P450 3A11; assay: Liver microsomal P450 3A activity; type: in vivo, mice
[11] = system: P450s 1A1/2; assay: Liver microsomal P450 1A activity; type: in vivo, mice
[12] = system: P450 1A1/1A2; conditions: mouse, in vivo
[13] = system: NQO; assay: Liver cytosolic NQO activity; type: in vivo, mice; conditions: vs corn oil; for Increase in NQO activity, liver cytosol: C57BL/6 mice, 100 mg/kg p.o. 3 days
[14] = system: P450 3A11; assay: Western blot of liver microsomes, P450 3A11 protein expression; conditions: C57BL/6 mice, 100 mg/kg p.o. 3 days
[15] = system: P450 2B10; assay: Western blot of liver microsomes, P450 2B10 protein expression; conditions: C57BL/6 mice, 100 mg/kg p.o. 3 days
[16] = system: GST (DCNB, GST μ); assay: Liver cytosolic GST activity, DCNB as substrate, after oral dosing of mice; type: in vivo; conditions: C57BL/6 mice, 100 mg/kg p.o. 3 days, vs corn oil
[17] = system: P450 1A1/1A2; assay: Western blot of liver microsomes, P450 1A1/1A2 protein expression; conditions: C57BL/6 mice, 100 mg/kg p.o. 3 days
[18] = system: GST (cumene hydroperoxide); assay: Liver GST activity, cumene hydroperoxide as substrate, after oral dosing of mice; type: in vivo; conditions: female SENCAR mice, even at the highest doses, data not shown
[19] = system: GSTπ; assay: Western blot of liver cytosol, GSTπ protein expression; type: in vivo; conditions: SENCAR mice, 35, 70, 150 mg/kg p.o.
[20] = system: P450 2B10; conditions: mouse, in vivo
[21] = system: GSTα; assay: Western blot of liver cytosol, GSTα protein expression; type: in vivo; conditions: SENCAR mice, 35, 70, 150 mg/kg p.o., particularly at the highest doses
[22] = system: P450s 2B9/10; conditions: mouse, in vivo; cited from earlier work
[23] = system: P450 2B; conditions: cited from earlier work
[24] = C57BL/6 mice, 100 mg/kg p.o. 3 days, vs corn oil

Sequence of full-length mCAR (O35627 whole entry): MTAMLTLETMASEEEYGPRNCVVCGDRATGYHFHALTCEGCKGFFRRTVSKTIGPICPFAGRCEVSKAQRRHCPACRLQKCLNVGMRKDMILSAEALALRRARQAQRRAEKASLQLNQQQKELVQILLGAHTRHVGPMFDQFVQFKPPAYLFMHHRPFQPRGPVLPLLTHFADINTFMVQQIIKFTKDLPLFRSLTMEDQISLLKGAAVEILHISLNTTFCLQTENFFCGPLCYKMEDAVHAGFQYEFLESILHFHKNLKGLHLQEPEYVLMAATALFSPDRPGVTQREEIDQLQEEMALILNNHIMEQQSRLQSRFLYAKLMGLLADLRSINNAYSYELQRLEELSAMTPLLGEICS

C[C@@]12CCC[C@H]1[C@@H]1CC[C@H]3C[C@@H](O)CC[C@]3(C)[C@H]1CC2 [androstanol]
Constitutive CAR transactivation [1]: blocked

Clc1cnc(Oc2ccc(Oc3ncc(Cl)cc3Cl)cc2)c(Cl)c1 [TC, 1,4-bis[2-(3,5-dichloropyridyloxy)]benzene, reference compound]
Increase in hepatic GSTa1 mRNA, female CAR(−/−) mice [2]: did not increase
Increase in hepatic GSTa1 mRNA, male CAR(−/−) mice [2]: did not increase
Increase in hepatic GSTa1 mRNA, male and female CAR(+/+) mice [2]: 8–10 fold
Induction of hepatic Cyp2b10 mRNA, CAR(−/−) mice [3]: absent
Induction of hepatic Cyp2b10 mRNA, CAR(+/+) mice ([3]; male and female): ~ 4 fold
Effect on the inhibitory effect of androstanol on Gal4 reporter expression (mCAR-LBD) [4]: counteracted
Induction of hepatic Cyp3a11 mRNA, CAR(−/−) mice [5]: absent
Induction of hepatic Cyp3a11 mRNA, CAR(+/+) mice ([5]; male and female): ~ 4 fold
Increase in hepatic GSTp mRNA, CAR(−/−) mice [6]: no increase
Increase in hepatic GSTp mRNA, female CAR(+/+) mice [6]: ~ 4 fold

CCC1(c2ccccc2)C(=O)NC(=O)NC1=O [PB, Phenobarbital, reference compound]
P450 content, liver microsomes [7]: increased
Increase in P450 2B activity (pentoxyresorufin), liver microsomes [8, 24]: significant increase
Liver cytosolic GSTμ protein expression (western blot densitometry) ([9]; C57BL/6 mice, 100 mg/kg p.o. 3 days): greater effect
Increase in P450 3A activity (testosterone), liver microsomes ([10]; mouse, in vivo, po, 100 mg/kg): 3–4 fold
P450 1 activity (ethoxyresorufin), liver microsomes [11, 24]: significant increase
P450 1A1/1A2 protein expression (western blot densitometry) ([12]; po, 100 mg/kg): increased
Increase in NQO activity, liver cytosol [13]: not significantly different from the control group
P450 3A11 protein expression (western blot densitometry) [14]: increased
P450 2B10 protein expression (western blot densitometry) [15]: increased

O=c1ccc2ccc3occc3c2o1 [angelicin]
GST activity using DCNB as a substrate, liver cytosol [16]: highest increase
Increase in P450 3A activity (testosterone), liver microsomes [10, 24]: not statistically significant
P450 1A1/1A2 protein expression (western blot densitometry) [17]: increased

CC(C)=CCOc1c2occc2cc2ccc(=O)oc12 [imperatorin]
Increase in P450 2B9/10 enzyme activity, dose-response study ([8]; mouse, in vivo): ~ 100 fold
P450 2B activity, liver microsomes, dose-response study ([8]; mouse, in vivo): significant increases
Hepatic expression of GST μ protein, dose-response study ([9]; SENCAR mice, 35, 70, 150 mg/kg p.o.): no increase
P450 3A activity, liver microsomes, dose-response study ([10]; mouse, in vivo): increased
P450 1 activity, liver microsomes, dose-response study ([11]; mouse, in vivo): significant increases
P450 1A1/1A2 protein levels, dose-response study [12]: elevated
Liver cytosolic NQO activity, dose-response study ([13]; female SENCAR mice, 35, 70, 150 mg/kg p.o. 4 days): increased at all doses
GST activity using cumene hydroperoxide as a substrate [18]: no differences
Hepatic expression of GST π protein, dose-response study [19]: modest increase
Increase in P450 2B9/10 protein expression (optical density), dose-response study [20]: 1.5–2 fold
P450 2B10 protein levels, dose-response study [20]: significantly elevated
Hepatic expression of GST α protein, dose-response study [21]: greatly increased
Hepatic P450 2B9/10 activity at 1 h after the final dose [22]: no elevation
Increase in hepatic P450 2B9/10 activity at 24 h after the final dose [22]: 100 fold
Potency at blocking P450 2B activity relative to isopimpinellin [23]: 10–100 times

CC(C)=CCC/C(C)=C/COc1c2ccoc2cc2oc(=O)ccc12 [bergamottin]
Increase in P450 2B activity (pentoxyresorufin), liver microsomes ([8]; mouse, in vivo, po, 100 mg/kg): ~ 5 fold
Increase in P450 3A activity (testosterone), liver microsomes [10, 24]: 3–4 fold
P450 1A1/1A2 protein expression (western blot densitometry) [17]: increased
Increase in NQO activity, liver cytosol [13]: 2–3 fold
P450 3A11 protein expression (western blot densitometry) [14]: increased
P450 2B10 protein expression (western blot densitometry) [15]: increased

From article PMC2585982 (Toxicology and applied pharmacology, 2008)
